This note sets out measurements from ChEMBL document CHEMBL1127491, “Sulfinosine congeners: synthesis and antitumor activity in mice of certain N9-alkylpurines and purine ribonucleosides” (J Med Chem, 1994).

One may read the T/C as the ratio of treated to control.

One series is filed under the species Mus musculus. As to the kind of experiment: Antileukemic activity in BD2F1 mice inoculated with 1 x 10E6 L1210 cells. The format is functional.
Settings: not given
The gist of the method:
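BD2F1 mice were inoculated ip on day 0 with 1 x 10^6 L1210 cells and given one ip bolus 24 h later (0.01 mL/g; water or Me2SO vehicle; dose 10x solubility in mg/mL, lowered if lethally toxic). Controls got saline. Six mice per group. %T/C = mean treated life span / mean control life span x 100, pooled over four studies with 10 controls each.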
`CCCCCCn1cnc2c([S+](N)[O-])nc(N)nc21` (stereo not drawn) displayed a T/C of 121%.

As to `Nc1nc([S+]([O-])Cc2ccccc2)c2ncn(C3O[C@H](CO)[C@@H](O)[C@H]3O)c2n1` (stereo partly drawn), the T/C is listed as 137%.

`CSc1nc(N)nc2c1ncn2[C@@H]1O[C@H](CO)[C@@H](O)[C@H]1O` showed a T/C of 98%.

`CCCCCn1cnc2c([S+](N)[O-])ncnc21` (stereo not drawn) registered a T/C of 134%.

For `Nc1nc([S+](N)[O-])c2ncn(CCCCCCO)c2n1` (stereo not drawn), the T/C is recorded as 139%.

In turn, `CCCCCn1cnc2c(S)ncnc21` gave a T/C of 141%.

`CS(=O)(=O)c1nc(N)nc2c1ncn2C1O[C@H](CO)[C@@H](O)[C@H]1O` (stereo partly drawn) gave a T/C of 96%.

`C[S+]([O-])c1nc(N)nc2c1ncn2C1O[C@H](CO)[C@@H](O)[C@H]1O` (stereo partly drawn) came in with a T/C of 114%.

Consider `NSc1nc(N)nc2c1ncn2C1O[C@H](CO)[C@@H](O)[C@H]1O` (stereo partly drawn), for which the T/C is recorded as 170%.

`CCCCCn1cnc2c(S)nc(N)nc21` registered a T/C of 149%.

In turn, `CCCCCn1cnc2c(SN)nc(N)nc21` gave a T/C of 118%.

For the molecule `CCCCCn1cnc2c([S+](N)[O-])nc(N)nc21` (stereo not drawn), the T/C amounted to 117%.

As for `CCCCCCn1cnc2c(SN)ncnc21`, the T/C stood at 116%.

As for `CCCCCCn1cnc2c(S)nc(N)nc21`, the T/C turned out to be 118%.

`CCCCCCn1cnc2c(S)ncnc21` displayed a T/C of 147%.

With `Nc1nc(S(=O)(=O)Cc2ccccc2)c2ncn(C3O[C@H](CO)[C@@H](O)[C@H]3O)c2n1` (stereo partly drawn), the T/C was found to be 115%.

For `Nc1nc([S+](N)[O-])c2ncn(C3O[C@H](CO)[C@@H](O)[C@H]3O)c2n1` (stereo partly drawn), the T/C came to 167%.

`CCCCCCn1cnc2c(SN)nc(N)nc21` registered a T/C of 119%.

A further series deals with L1210. As to the kind of experiment: Percentage of viable L1210 leukemia cells killed by single treatment with the compound. The format is ADME, cell-based. The following applies: mouse.
The molecule `CCCCCCn1cnc2c([S+](N)[O-])nc(N)nc21` (stereo not drawn) registered a Cells killed of 93%.

As for `Nc1nc([S+]([O-])Cc2ccccc2)c2ncn(C3O[C@H](CO)[C@@H](O)[C@H]3O)c2n1` (stereo partly drawn), the Cells killed was determined as 97%.

In turn, `CSc1nc(N)nc2c1ncn2[C@@H]1O[C@H](CO)[C@@H](O)[C@H]1O` came in with a Cells killed of 0%.

The molecule `CCCCCn1cnc2c([S+](N)[O-])ncnc21` (stereo not drawn) came in with a Cells killed of 90%.

`Nc1nc([S+](N)[O-])c2ncn(CCCCCCO)c2n1` (stereo not drawn) showed a Cells killed of 96%.

`CCCCCn1cnc2c(S)ncnc21` registered a Cells killed of 91%.

Consider `CS(=O)(=O)c1nc(N)nc2c1ncn2C1O[C@H](CO)[C@@H](O)[C@H]1O` (stereo partly drawn), for which the Cells killed is recorded as 0%.

On to `C[S+]([O-])c1nc(N)nc2c1ncn2C1O[C@H](CO)[C@@H](O)[C@H]1O` (stereo partly drawn), for which the Cells killed was found to be 71%.

Regarding `NSc1nc(N)nc2c1ncn2C1O[C@H](CO)[C@@H](O)[C@H]1O` (stereo partly drawn), the Cells killed came out at 99.8%.

`CCCCCn1cnc2c(S)nc(N)nc21` registered a Cells killed of 92%.

For `CCCCCn1cnc2c(SN)nc(N)nc21`, the Cells killed worked out at 70%.

Molecule `CCCCCn1cnc2c([S+](N)[O-])nc(N)nc21` (stereo not drawn) had a Cells killed of 72%.

The molecule `CCCCCCn1cnc2c(SN)ncnc21` had a Cells killed of 75%.

Molecule `CCCCCCn1cnc2c(S)nc(N)nc21` registered a Cells killed of 72%.

`CCCCCCn1cnc2c(S)ncnc21` gave a Cells killed of 87%.

`Nc1nc(S(=O)(=O)Cc2ccccc2)c2ncn(C3O[C@H](CO)[C@@H](O)[C@H]3O)c2n1` (stereo partly drawn) had a Cells killed of 76%.

Take `Nc1nc([S+](N)[O-])c2ncn(C3O[C@H](CO)[C@@H](O)[C@H]3O)c2n1` (stereo partly drawn): the Cells killed is reported as 99.8%.

`CCCCCCn1cnc2c(SN)nc(N)nc21` had a Cells killed of 87%.

A further series has as its system Mus musculus. Description: Maximum soluble dosage which induces toxicity in mice when administered intraperitoneally was determined. The following applies: in vivo, ip. The format is organism-based. An outline of the steps:
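Drug was solubilized just before use and given as a single ip bolus at 0.01 mL/g, 24 h after ip inoculation of 1 x 10^6 L1210 cells in BD2F1 mice. This gave a dose 10 times the solubility (mg/mL) in mg/kg. Deaths were assigned to compound toxicity or leukemia by temporal pattern of death and necropsy findings.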
In the case of `CCCCCCn1cnc2c([S+](N)[O-])nc(N)nc21` (stereo not drawn), the Dosage was 460 mg/kg.

For `Nc1nc([S+]([O-])Cc2ccccc2)c2ncn(C3O[C@H](CO)[C@@H](O)[C@H]3O)c2n1` (stereo partly drawn), the Dosage came to 37 mg/kg.

With `CS(=O)(=O)c1nc(N)nc2c1ncn2[C@H]1C[C@H](O)[C@@H](CO)O1`, the Dosage turned out to be 800 mg/kg.

Take `CSc1nc(N)nc2c1ncn2[C@@H]1O[C@H](CO)[C@@H](O)[C@H]1O`: the Dosage amounted to 37 mg/kg.

For `CCCCCn1cnc2c([S+](N)[O-])ncnc21` (stereo not drawn), the Dosage is 480 mg/kg.

For `Nc1nc([S+](N)[O-])c2ncn(CCCCCCO)c2n1` (stereo not drawn), the Dosage was 39 mg/kg.

Consider `CCCCCn1cnc2c(S)ncnc21`, for which the Dosage stood at 41 mg/kg.

In turn, `CS(=O)(=O)c1nc(N)nc2c1ncn2C1O[C@H](CO)[C@@H](O)[C@H]1O` (stereo partly drawn) returned a Dosage of 104 mg/kg.

For `C[S+]([O-])c1nc(N)nc2c1ncn2C1O[C@H](CO)[C@@H](O)[C@H]1O` (stereo partly drawn), the Dosage is 480 mg/kg.

Consider `NSc1nc(N)nc2c1ncn2C1O[C@H](CO)[C@@H](O)[C@H]1O` (stereo partly drawn), for which the Dosage is 22 mg/kg.

The molecule `CCCCCCn1cnc2c([S+](N)[O-])ncnc21` (stereo not drawn) returned a Dosage of 800 mg/kg.

Turning to `CCCCCn1cnc2c(S)nc(N)nc21`, the Dosage was 40 mg/kg.

Consider `CCCCCn1cnc2c(SN)nc(N)nc21`, for which the Dosage was 47 mg/kg.

`CCCCCn1cnc2c([S+](N)[O-])nc(N)nc21` (stereo not drawn) returned a Dosage of 106 mg/kg.

`CCCCCCn1cnc2c(SN)ncnc21` gave a Dosage of 410 mg/kg.

Turning to `CCCCCCn1cnc2c(S)nc(N)nc21`, the Dosage turned out to be 110 mg/kg.

Consider `CCCCCCn1cnc2c(S)ncnc21`, for which the Dosage stood at 44 mg/kg.

In turn, `Nc1nc(S(=O)(=O)Cc2ccccc2)c2ncn(C3O[C@H](CO)[C@@H](O)[C@H]3O)c2n1` (stereo partly drawn) registered a Dosage of 104 mg/kg.

Molecule `Nc1nc([S+](N)[O-])c2ncn(C3O[C@H](CO)[C@@H](O)[C@H]3O)c2n1` (stereo partly drawn) returned a Dosage of 173 mg/kg.

The molecule `C[S+]([O-])c1nc(N)nc2c1ncn2[C@H]1C[C@H](O)[C@@H](CO)O1` (stereo partly drawn) came in with a Dosage of 800 mg/kg.

`CSc1nc(N)nc2c1ncn2[C@H]1C[C@H](O)[C@@H](CO)O1`: the Dosage is 800 mg/kg.

`CCCCCCn1cnc2c(SN)nc(N)nc21` had a Dosage of 105 mg/kg.
